CHT inh = inhibits the human high affinity choline transporter; Q9GZV3; CHT-expressing cells, membrane potential dye, choline response; hits give low values; B-score at 10 µM; 0.86% of 310,000 active; AID 488975;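 active = B-score over 3 SD under the library average, and starting fluorescence ratio not unusually high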;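 also: choline stimulus applied at its EC90 after an EC20 pre-addition; B-score computed on integrated fluorescence ratio after choline addition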
PHOSPHO1 block = PHOSPHO1 (human) inhibition | Q8TCT1 | recombinant PHOSPHO1, absorbance phosphatase assay | inhibition, % at 13.3 µM | 1.1% of 290,000 active | AID 1565; in the data active = inhibition above about 60%
Target sequence (Q8TCT1 whole entry, looked up): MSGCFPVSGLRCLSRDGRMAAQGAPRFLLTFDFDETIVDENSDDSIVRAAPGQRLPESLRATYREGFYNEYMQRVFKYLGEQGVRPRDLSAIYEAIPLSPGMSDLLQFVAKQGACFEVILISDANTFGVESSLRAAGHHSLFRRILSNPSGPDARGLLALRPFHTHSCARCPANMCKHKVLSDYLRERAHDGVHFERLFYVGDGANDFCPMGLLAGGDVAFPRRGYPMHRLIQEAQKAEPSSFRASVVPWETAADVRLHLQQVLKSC
HSF-1 act = increases HSF-1 driven luciferase reporter signal; activation, % at 9 µM; NIH3T3-HGL HSF-1 luciferase reporter, MG132, 8 h; 100% = twice DMSO control signal; AID 504408; 1.7% of 300,000 active;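 active = mean replicate activation of at least 50% with a set share of replicates each reaching 50%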
CHT allo act = allosterically activates the human high affinity choline transporter; 0.49% of 310,000 active; AID 488977; B-score at 10 µM; CHT-expressing cells, membrane potential dye, choline EC20; hits give high values; LV-AA mutant CHT in HEK293 cells; Q9GZV3;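 active = initial fluorescence not abnormally high and integrated response B-score, plate-corrected, over 3 SD above library mean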
HSF1 inh = HSF1 inhibition. 0.77% of 300,000 active. NIH3T3-HGL HSE-luciferase, MG132-induced, luminescence 8 h; hits give low values. activity change, negative = inhibition, % at 7.5 µM (by protocol);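 active = more than half of replicate wells show activity change below -50%, luminescence cut by over half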;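 also: luciferase reports HSF-1 transcriptional activity via heat shock element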
Lipid droplet = hepatic lipid droplet formation modulation; AML12 mouse hepatocytes, oleate lipid droplets, BODIPY imaging; inhibition, % at 6.5 µM; 0.4% of 240,000 active;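 active = lipid droplet intensity inhibited by at least 50%, with more than 500 cells counted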
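Test system: AML12 hepatocytes (mouse); reagent: oleate loading, 100 µM; dosing: one dose, 6.5 µM compound; incubation: overnight exposure; signal: fluorescence imaging, 20x objective, two fields per well; read-out basis: % inhibition of corrected integrated BODIPY droplet signal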
Of the large screens only hits and unclear results are named; the others gave an inactive call. Most compounds without a hit are left out; they make up all but 4.9% or so of the library.

COc1ccc(O[C@H]2C=C[C@@H](c3ccccc3)O[C@@H]2CO/N=C(\C)CCC(=O)OC[C@H]2O[C@H](c3ccccc3)C=C[C@@H]2Oc2ccc(OC)cc2)cc1	none
Cc1ccc(C(=O)N2CCc3ccccc32)cc1	HSF-1 act 66
CC(=O)N1CCN(Cc2nc(C(c3ccccc3)c3ccccc3)no2)CC1	none
COc1cc(/C=N/Nc2nc3ccccc3[nH]2)cc(OC)c1O	HSF-1 act 149.4
O=S(=O)(c1ccc(Cl)c(NC(=S)N/N=C/c2c(F)cccc2F)c1)N1CCOCC1	none
CCOC(=O)c1cnc2c(-c3ccc(F)cc3)cnn2c1C(F)(F)F	none (no result: CHT inh, HSF-1 act, CHT allo act, HSF1 inh)
Cc1[nH]c2ccccc2c1C(=O)CSc1nc2ccccc2[nH]1	none (no result: Lipid droplet)
CCCCN1C(=O)C(=O)N(c2ccccc2)C1=S	none
Cn1c(SCC(=O)NC2CC2)nnc1-c1ccco1	none (no result: HSF-1 act, HSF1 inh, Lipid droplet)
O=C(NS(=O)(=O)c1ccccc1[N+](=O)[O-])c1ccccc1	none
O=c1/c(=C\c2ccc(O)cc2)sc2nc(-c3ccccc3)c(-c3ccccc3)n12	none
Cc1[nH]n(-c2ccccc2)c(=O)c1C=NCc1ccncc1	none
Cc1cccc(NC(=O)c2cc(-c3ccc(C)c(C)c3O)n[nH]2)c1	none
CCCc1cc(NCCCn2ccnc2)n2nc(C)c(-c3ccccc3)c2n1	CHT inh -7.1 (no result: Lipid droplet)
O=C(CCSc1ccccc1)Nc1ccccc1Br	none
O=C(N/N=C/c1ccccc1[N+](=O)[O-])c1cccs1	HSF-1 act 61
COc1cccc2cc(-c3ccccc3)c(=O)oc12	HSF-1 act 62
COC(=O)c1cc(S(=O)(=O)C(C)C)c(S(C)=O)s1 (stereo not given)	HSF-1 act 90
COC(=O)CCC(=O)COc1ccc(OC)cc1C#N	HSF-1 act 52 (no result: Lipid droplet)
COc1ccc2cc3c(N)nn(C(=O)c4ccccc4Cl)c3nc2c1	HSF1 inh -51
COc1ccc(N2CCN(c3ncnc4scc(-c5ccccc5)c34)CC2)cc1	none
Cc1cc(C(=O)COC(=O)CNC(=O)c2ccccc2)c(C)n1CC1CCCO1 (stereo not given)	HSF1 inh -50
COc1ccc2nc(SC)c(C#N)cc2c1	HSF-1 act 143
O=C(Nc1ccccc1Cl)Nc1ccccc1Cl	none
COc1ccc(NS(=O)(=O)c2ccc(N3CCCC3)c(NC(=S)Nc3cccc(S(=O)(=O)N(C)C)c3)c2)cc1	PHOSPHO1 block 64
CC(C)(C)c1nc(SCC(=O)Nc2ccc3c(c2)OCCO3)c2ccccc2n1	none (no result: Lipid droplet)
COc1cccc(C2C(C#N)=C(N)OC3=C2C(=O)CCC3)c1OC(=O)c1ccco1 (stereo not given)	none (no result: HSF-1 act, HSF1 inh)
O=C(O)c1ccc(-c2nc(-c3ccccc3)c(-c3ccccc3)[nH]2)cc1	none
O=C(COC(=O)c1ccc(O)cc1O)c1ccc(Cl)cc1	HSF-1 act 61.3 (no result: PHOSPHO1 block, Lipid droplet)
CCOC(=O)/C(=N/Nc1ccccc1)c1csc(Nc2ccccc2)n1	none
COc1ccc(/C=C/c2nc3ccccc3c(=O)o2)cc1	HSF1 inh -59
Cc1ccc2oc(-c3cccc(NC(=O)c4ccc(Br)o4)c3C)nc2c1	none
CNC(=O)C1C(=S)NC(N)=C(C#N)C1c1ccccc1 (stereo not given)	HSF1 inh -72
Cc1cc(C)n2nc(C(=O)Nc3ccc(S(=O)(=O)N4CCCC4)cc3)nc2n1	none
COC(=O)Cc1c(C)nc2nc(NCc3ccccc3OC)[nH]n2c1=O	none (no result: Lipid droplet)
CC(C)N1CCc2c(sc(NC(=O)c3ccc4ccccc4c3)c2C(N)=O)C1	HSF1 inh -60
O=C(NC(=S)Nc1cccc(Cl)c1N1CCCCC1)c1ccc2c(c1)OCCO2	HSF1 inh -58
Cc1[nH]n(-c2ccc(Br)cc2)c(=O)c1/C=N/NC(=O)c1ccccc1	CHT inh -5.37
O=C(c1nnsc1S(=O)c1ccc(Cl)cc1)N1CCOCC1 (stereo not given)	HSF-1 act 267 (no result: CHT inh, CHT allo act)
O=S(=O)(N1CCCCC1)N1CCN(c2ccc(F)cc2)CC1	HSF1 inh -71
COc1ccc(/C=C/C(=O)NC(=S)Nc2ccc(C(=O)O)cc2)cc1	PHOSPHO1 block 67
CCc1nn(CC(=O)N2CCC(C(N)=O)CC2)c(=O)c2cc3occc3n12	HSF1 inh -67
O=C(c1ccc(C(F)(F)F)cc1)N1CCC(=O)N(C(COCc2ccccc2)Cc2ccccc2)CC1 (stereo not given)	none
COc1cccc(Nc2ccc(C(=O)O)cc2N)c1	HSF1 inh -66
Fc1ccc(Cn2ccc(-c3cnc(-c4ccccc4)s3)n2)cc1	HSF-1 act 62.3
COc1cc(OC)cc(-c2cc3nc(C)c(CCC(=O)NCc4ccccc4)c(C)n3n2)c1	HSF1 inh -57
CCOc1ccc(C(=O)O/N=C(\N)c2ccccn2)cc1	HSF1 inh -79.6
Oc1ccc(-c2cn3c(n2)SCC3)cc1O	PHOSPHO1 block 80
O=C(N/N=C/C(Br)=C/c1ccccc1)c1cc(-c2ccco2)[nH]n1	HSF-1 act 130
O=[N+]([O-])c1ccc(-c2cnc3ccccc3n2)cc1	none (no result: Lipid droplet)
CN1CCN(C(=O)CCN2C(=O)/C(=C\c3ccc(Cl)cc3Cl)SC2=S)CC1	PHOSPHO1 block 83.6
O=C(CSc1nc2ncccc2[nH]1)c1cccc([N+](=O)[O-])c1	HSF-1 act 66
CCCCN(CCCC)C(=S)N/N=C/c1c(C)[nH]n(-c2ccccc2)c1=O	none (no result: Lipid droplet)
O=C(COC(=O)c1ccc(O)cc1O)Nc1ccc(Cl)cn1	none
Cc1nc2ccccc2n1C(C)c1ccccc1 (stereo not given)	none
COc1ccc(C(=O)Cc2ccc(OC)c(OC)c2)cc1	none
O=C(Nc1nc2cc3c(cc2s1)OCCO3)c1ccco1	HSF1 inh -55
O=C(O)CN1C(=O)/C(=C\c2cc(Br)ccc2OCc2ccc(Cl)cc2)SC1=S	none
CCCOc1ncnc2c1[nH]c1ccccc12	none (no result: Lipid droplet)
CSc1ccc(C2NC(=O)c3ccccc3N2)cc1 (stereo not given)	HSF-1 act 69 (no result: PHOSPHO1 block, Lipid droplet)
CC1CC(=O)N(CC(=O)NCc2ccc3c(c2)OCO3)c2ccccc2S1 (stereo not given)	none
Cn1cc(C(=O)NCC2COc3ccccc3O2)c(=O)c2cc(S(=O)(=O)N3CCCCC3)ccc21 (stereo not given)	none
CC(=O)N1CCN(c2cc3c(cc2F)c(=O)c(C(=O)O)cn3C2CC2)CC1	none
CC(C)NC(=O)COc1coc(CN2CCN(c3ccccc3)CC2)cc1=O	HSF1 inh -53
Cc1ccccc1CN(c1ccc(C(=O)N2CCc3ccccc3C2)cc1)S(C)(=O)=O	none (no result: Lipid droplet)
O=C(NC1(C(F)(F)F)NC(=O)N(c2ccc(F)cc2)C1=O)c1cccs1 (stereo not given)	none
CC(=O)c1sc(NCc2ccc(C)cc2)nc1C	HSF-1 act 65 (no result: Lipid droplet)

Compound activity (PubChem BioAssay)
